How the values were obtained:
[1] = biological target: Vascular endothelial growth factor receptor 2 (Homo sapiens, UniProt P35968); test: Inhibition of recombinant VEGFR2 kinase domain (unknown origin)
Procedure, shortened: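 In vitro kinase assay using purified recombinant VEGFR-2 kinase domain; IC50 determined.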

[2] = biological target: T1, Hepatocyte growth factor receptor (Homo sapiens, UniProt P08581); test: Inhibition of recombinant MET kinase domain (unknown origin)
[3] = Half life in human liver microsomes; assay type: ADME, Microsome
Homo sapiens = species: Homo sapiens; test: Selectivity ratio of IC50 for recombinant VEGFR2 (unknown origin) to IC50 for recombinant MET (unknown origin)
Procedure, shortened: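 In vitro enzyme assays used purified recombinant MET and VEGFR-2 kinase domains, each tested separately. IC50 values are in nM. The ratio divides the VEGFR-2 enzyme IC50 by the MET enzyme IC50.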

[4] = biological target: T1, Hepatocyte growth factor receptor; test: Inhibition of MET in human MKN-45 cells assessed as reduction in HGF-mediated autophosphorylation; assay type: cell-based
[5] = biological target: Proto-oncogene tyrosine-protein kinase receptor Ret (Homo sapiens, UniProt P07949); test: Inhibition of RET (unknown origin)
[6] = biological target: Mast/stem cell growth factor receptor Kit (Homo sapiens, UniProt P10721); test: Inhibition of c-KIT (unknown origin)
[7] = biological target: T2, Receptor-type tyrosine-protein kinase FLT3 (Homo sapiens, UniProt P36888); test: Inhibition of FLT3 (unknown origin)
T2 sequence (P36888 whole entry): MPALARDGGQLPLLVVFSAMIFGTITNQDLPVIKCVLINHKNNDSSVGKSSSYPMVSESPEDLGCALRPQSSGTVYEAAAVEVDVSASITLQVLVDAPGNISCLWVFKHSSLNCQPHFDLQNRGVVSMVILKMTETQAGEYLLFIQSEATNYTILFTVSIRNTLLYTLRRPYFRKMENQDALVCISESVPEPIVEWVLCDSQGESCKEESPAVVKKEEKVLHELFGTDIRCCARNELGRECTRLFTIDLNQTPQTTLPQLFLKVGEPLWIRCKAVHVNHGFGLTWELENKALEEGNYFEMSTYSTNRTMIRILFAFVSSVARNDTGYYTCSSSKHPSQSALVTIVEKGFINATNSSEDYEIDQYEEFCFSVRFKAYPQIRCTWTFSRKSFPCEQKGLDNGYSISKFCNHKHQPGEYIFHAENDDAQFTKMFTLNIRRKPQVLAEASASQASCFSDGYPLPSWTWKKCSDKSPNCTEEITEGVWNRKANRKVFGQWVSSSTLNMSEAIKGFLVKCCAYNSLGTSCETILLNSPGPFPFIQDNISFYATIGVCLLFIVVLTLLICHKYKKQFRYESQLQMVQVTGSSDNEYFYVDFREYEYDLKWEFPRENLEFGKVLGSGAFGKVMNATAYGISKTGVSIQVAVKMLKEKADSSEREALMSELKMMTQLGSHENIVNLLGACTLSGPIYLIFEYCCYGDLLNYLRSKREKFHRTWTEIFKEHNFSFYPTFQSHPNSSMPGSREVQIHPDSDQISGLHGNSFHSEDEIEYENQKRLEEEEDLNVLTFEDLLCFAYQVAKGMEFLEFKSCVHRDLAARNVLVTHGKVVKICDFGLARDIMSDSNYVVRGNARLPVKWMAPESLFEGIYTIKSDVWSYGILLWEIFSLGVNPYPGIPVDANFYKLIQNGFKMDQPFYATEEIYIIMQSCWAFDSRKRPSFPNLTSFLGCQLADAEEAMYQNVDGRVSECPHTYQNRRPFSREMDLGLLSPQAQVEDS

[8] = biological target: T3, Tyrosine-protein kinase receptor UFO (Homo sapiens, UniProt P30530); test: Inhibition of Axl (unknown origin)
T3 sequence (P30530 whole entry): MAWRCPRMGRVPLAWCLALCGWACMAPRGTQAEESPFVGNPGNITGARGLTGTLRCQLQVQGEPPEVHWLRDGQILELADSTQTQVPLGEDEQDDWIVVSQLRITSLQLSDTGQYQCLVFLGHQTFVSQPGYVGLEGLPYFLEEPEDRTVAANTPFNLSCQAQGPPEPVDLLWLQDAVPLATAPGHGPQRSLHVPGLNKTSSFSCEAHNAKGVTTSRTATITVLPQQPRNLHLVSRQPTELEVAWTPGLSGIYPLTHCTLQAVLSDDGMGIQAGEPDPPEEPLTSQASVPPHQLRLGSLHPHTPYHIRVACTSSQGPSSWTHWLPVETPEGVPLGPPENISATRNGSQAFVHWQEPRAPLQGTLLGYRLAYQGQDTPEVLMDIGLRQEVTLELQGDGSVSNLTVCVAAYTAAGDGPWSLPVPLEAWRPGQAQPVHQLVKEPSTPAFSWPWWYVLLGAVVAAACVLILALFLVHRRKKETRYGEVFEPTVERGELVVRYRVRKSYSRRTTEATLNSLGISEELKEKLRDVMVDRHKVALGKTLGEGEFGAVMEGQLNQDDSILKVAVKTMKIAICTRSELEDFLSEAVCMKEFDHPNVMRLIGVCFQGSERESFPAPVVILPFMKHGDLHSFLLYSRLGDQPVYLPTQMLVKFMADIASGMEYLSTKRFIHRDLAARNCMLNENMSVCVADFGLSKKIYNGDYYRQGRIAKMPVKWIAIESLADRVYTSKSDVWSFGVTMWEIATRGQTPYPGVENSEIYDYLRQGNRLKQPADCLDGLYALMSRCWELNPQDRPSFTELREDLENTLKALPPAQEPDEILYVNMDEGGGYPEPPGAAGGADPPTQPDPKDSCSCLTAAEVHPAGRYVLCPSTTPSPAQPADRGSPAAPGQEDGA

[9] = biological target: Platelet-derived growth factor receptor beta (Homo sapiens, UniProt P09619); test: Inhibition of PDGFRbeta (unknown origin)
[10] = biological target: Macrophage-stimulating protein receptor (Homo sapiens, UniProt Q04912); test: Inhibition of Ron (unknown origin)

Sequence of Vascular endothelial growth factor receptor 2 (P35968 whole entry, the tested form may be a part): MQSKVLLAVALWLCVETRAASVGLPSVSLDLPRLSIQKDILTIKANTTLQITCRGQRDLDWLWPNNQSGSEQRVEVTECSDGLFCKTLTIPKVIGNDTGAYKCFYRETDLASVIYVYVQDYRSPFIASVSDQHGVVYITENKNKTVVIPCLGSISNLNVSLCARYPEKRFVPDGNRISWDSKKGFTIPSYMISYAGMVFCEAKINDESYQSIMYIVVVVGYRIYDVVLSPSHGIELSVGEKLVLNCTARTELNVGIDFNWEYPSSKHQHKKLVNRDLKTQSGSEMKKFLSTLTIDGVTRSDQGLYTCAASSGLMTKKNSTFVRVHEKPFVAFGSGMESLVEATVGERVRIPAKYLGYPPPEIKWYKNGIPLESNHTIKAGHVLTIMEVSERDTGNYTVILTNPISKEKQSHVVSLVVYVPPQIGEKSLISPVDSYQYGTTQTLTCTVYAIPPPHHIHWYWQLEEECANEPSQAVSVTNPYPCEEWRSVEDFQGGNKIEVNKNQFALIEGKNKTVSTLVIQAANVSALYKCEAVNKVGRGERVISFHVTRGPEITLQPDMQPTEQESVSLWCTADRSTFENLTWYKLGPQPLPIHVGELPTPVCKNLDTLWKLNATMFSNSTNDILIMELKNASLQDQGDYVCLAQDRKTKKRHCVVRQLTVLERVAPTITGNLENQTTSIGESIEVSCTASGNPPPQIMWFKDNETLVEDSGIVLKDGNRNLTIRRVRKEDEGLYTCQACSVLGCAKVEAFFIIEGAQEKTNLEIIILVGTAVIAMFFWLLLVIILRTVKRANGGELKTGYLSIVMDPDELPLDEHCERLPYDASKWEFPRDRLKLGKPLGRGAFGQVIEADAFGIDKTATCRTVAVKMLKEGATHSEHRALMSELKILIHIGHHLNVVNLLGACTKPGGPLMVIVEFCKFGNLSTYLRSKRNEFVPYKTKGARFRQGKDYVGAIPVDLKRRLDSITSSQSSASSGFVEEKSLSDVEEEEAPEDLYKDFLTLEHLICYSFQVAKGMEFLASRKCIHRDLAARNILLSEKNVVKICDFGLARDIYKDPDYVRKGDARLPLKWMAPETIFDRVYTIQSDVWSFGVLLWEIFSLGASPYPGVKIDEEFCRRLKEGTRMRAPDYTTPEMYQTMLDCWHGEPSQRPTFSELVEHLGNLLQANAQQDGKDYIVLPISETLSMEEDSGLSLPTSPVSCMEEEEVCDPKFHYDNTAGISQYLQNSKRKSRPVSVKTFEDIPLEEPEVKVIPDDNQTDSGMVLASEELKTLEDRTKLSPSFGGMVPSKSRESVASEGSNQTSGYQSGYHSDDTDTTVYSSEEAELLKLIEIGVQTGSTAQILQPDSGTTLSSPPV
T1 sequence (P08581 whole entry, the tested form may be a part): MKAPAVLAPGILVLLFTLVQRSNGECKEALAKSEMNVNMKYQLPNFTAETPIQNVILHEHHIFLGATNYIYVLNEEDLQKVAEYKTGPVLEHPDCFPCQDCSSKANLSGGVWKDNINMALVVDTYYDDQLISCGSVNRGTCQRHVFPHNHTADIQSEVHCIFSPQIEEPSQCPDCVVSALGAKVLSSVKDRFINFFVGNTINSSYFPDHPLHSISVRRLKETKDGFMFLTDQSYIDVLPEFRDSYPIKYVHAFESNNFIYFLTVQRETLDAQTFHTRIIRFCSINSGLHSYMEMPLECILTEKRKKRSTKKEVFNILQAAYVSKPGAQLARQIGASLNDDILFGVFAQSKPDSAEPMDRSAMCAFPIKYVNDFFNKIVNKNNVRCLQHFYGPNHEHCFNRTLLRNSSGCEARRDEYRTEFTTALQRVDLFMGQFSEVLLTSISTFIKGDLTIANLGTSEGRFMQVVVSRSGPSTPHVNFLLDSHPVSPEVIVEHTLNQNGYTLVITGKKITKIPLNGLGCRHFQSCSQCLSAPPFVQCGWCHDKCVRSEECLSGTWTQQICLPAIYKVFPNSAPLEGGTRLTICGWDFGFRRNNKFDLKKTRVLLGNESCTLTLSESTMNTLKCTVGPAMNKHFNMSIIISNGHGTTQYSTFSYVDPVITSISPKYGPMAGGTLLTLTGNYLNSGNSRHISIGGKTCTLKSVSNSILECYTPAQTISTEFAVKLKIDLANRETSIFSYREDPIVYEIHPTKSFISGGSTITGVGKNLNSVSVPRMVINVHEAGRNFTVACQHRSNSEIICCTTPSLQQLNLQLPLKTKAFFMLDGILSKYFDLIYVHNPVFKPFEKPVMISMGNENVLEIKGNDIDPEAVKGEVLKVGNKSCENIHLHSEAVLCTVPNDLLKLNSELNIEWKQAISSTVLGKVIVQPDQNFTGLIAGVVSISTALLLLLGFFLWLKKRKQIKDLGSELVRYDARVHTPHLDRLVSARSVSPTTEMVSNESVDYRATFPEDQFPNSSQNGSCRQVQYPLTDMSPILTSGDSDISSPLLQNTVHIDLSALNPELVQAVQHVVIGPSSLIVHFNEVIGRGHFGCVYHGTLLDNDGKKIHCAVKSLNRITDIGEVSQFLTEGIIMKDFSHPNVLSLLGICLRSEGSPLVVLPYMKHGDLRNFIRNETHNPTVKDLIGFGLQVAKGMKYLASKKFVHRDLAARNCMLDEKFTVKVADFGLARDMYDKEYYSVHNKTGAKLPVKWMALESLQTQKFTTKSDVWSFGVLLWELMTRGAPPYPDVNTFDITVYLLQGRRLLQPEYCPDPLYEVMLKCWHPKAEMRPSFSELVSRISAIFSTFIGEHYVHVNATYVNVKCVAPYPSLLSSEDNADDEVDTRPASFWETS
Sequence of Platelet-derived growth factor receptor beta (P09619 whole entry): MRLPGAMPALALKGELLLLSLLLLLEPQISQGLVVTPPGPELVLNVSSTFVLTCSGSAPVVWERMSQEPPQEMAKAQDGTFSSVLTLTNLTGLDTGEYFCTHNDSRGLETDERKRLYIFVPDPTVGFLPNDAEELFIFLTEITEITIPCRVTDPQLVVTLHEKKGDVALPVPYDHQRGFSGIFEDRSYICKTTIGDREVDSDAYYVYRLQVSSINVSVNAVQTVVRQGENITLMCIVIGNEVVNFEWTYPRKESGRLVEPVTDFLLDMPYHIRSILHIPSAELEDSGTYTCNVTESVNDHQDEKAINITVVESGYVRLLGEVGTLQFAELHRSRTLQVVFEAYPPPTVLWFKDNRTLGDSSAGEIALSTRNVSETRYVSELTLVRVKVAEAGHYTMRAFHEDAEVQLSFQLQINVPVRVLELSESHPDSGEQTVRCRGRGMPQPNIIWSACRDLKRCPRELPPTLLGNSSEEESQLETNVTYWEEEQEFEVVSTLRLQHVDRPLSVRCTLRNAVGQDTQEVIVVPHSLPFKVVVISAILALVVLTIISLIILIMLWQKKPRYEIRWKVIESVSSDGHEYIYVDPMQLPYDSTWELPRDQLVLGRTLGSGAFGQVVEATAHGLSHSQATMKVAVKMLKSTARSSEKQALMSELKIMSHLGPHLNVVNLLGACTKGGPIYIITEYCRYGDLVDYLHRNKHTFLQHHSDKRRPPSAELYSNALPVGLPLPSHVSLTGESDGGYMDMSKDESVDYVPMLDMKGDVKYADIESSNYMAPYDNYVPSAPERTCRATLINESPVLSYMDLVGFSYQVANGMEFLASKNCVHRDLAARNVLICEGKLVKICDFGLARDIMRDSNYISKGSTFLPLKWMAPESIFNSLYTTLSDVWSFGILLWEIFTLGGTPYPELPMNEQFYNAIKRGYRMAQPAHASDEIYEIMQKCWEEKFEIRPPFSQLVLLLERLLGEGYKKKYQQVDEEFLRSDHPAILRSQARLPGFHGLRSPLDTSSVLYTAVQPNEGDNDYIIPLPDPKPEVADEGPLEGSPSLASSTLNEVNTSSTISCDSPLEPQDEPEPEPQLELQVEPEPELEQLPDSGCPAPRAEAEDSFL
Sequence of Proto-oncogene tyrosine-protein kinase receptor Ret (P07949 whole entry): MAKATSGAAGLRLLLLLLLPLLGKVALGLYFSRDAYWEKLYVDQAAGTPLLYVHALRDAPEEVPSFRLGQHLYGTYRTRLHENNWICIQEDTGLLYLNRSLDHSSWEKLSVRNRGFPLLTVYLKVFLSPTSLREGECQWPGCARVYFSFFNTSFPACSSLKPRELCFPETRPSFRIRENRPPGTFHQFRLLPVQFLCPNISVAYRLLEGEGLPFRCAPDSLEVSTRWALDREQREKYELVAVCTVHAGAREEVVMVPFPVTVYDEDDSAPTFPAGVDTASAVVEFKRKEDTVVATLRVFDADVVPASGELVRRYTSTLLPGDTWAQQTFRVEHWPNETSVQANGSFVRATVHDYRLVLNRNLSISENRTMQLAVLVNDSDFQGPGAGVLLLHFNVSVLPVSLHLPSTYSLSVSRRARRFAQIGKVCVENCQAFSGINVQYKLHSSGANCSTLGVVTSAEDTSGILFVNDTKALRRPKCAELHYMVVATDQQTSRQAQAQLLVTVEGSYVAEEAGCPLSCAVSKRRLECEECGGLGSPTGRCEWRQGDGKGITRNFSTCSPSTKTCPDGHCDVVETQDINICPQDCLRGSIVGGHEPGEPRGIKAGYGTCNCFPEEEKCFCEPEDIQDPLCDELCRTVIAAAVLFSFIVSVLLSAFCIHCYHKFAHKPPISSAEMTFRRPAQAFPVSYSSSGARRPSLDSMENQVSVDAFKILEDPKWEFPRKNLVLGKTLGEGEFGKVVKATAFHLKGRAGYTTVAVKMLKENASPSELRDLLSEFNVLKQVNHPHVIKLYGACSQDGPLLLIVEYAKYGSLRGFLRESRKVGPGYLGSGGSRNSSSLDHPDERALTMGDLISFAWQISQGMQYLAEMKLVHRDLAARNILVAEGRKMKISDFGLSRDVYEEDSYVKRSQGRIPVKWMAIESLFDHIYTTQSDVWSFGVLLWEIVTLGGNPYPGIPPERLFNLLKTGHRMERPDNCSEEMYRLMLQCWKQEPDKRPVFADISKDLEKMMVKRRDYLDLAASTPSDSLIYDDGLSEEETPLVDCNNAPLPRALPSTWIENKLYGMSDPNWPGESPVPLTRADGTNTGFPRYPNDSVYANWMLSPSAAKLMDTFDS

| Structure (SMILES) | IC50 [1] | IC50 [2] | half-life [3] | also measured |
| --- | --- | --- | --- | --- |
| COc1cc2c(Oc3ccc(Nc4nccc5[nH]cc(-c6ccc(F)cc6)c(=O)c45)cc3F)ncnc2cc1OCC1CCN(C)CC1 | 33 nM | 15.4 nM |  |  |
| COCCn1cc(-c2ccc(F)cc2)c(=O)c2c(Nc3ccc(Oc4ncnc5cc(OC)c(OC)cc45)c(F)c3)nccc21 | > 3000 nM | 164 nM |  |  |
| COc1cc2ncnc(Oc3ccc(Nc4nccc5[nH]cc(-c6ccc(F)cc6)c(=O)c45)cc3F)c2cc1OCCO.Cc1ccc(S(=O)(=O)O)cc1 | 12.3 nM | 3.5 nM | 4.68 h |  |
| COc1cc2ncnc(Oc3ccc(Nc4nccc5[nH]cc(-c6ccc(F)cc6)c(=O)c45)cc3F)c2cc1OCC(C)(C)O | 52.9 nM | 7.9 nM | 4.17 h |  |
| O=c1c(-c2ccc(F)cc2)c[nH]c2ccnc(Nc3ccc(Oc4ncnc5cc6c(cc45)OCCOCCOCCO6)c(F)c3)c12 | 47.6 nM | 9.5 nM | 0.83 h |  |
| COc1cc2c(Oc3ccc(Nc4nccc5[nH]cc(-c6ccc(F)cc6)c(=O)c45)cc3F)ncnc2cc1OCC(C)(C)O | 93.9 nM | 65.2 nM |  |  |
| COc1cc2ncnc(Oc3ccc(Nc4nccc5[nH]c(C)c(-c6ccc(F)cc6)c(=O)c45)cc3F)c2cc1OC | 455 nM | 227 nM |  |  |
| COc1cc2c(Oc3ccc(Nc4nccc5[nH]cc(-c6ccc(F)cc6)c(=O)c45)cc3F)ncnc2cc1OCCCO | 68 nM | 39.3 nM |  |  |
| COc1cc2ncnc(Oc3ccc(Nc4nccc5c4c(=O)c(-c4ccc(F)cc4)cn5C)cc3F)c2cc1OC | > 3000 nM | 7.1 nM | 4.27 h | Ratio IC50 (Homo sapiens): > 422; IC50 [4]: 82.9 nM |
| COc1cc2ncnc(Oc3ccc(Nc4nccc5[nH]cc(-c6ccc(F)cc6)c(=O)c45)cc3F)c2cc1OC | 267 nM |  | 4.83 h | IC50 [5]: 65.3 nM; Ratio IC50 (Homo sapiens): 27.6; IC50 [6]: 45.1 nM; IC50 [7]: 10.2 nM; IC50 [4]: 59.4 nM; IC50 [8]: 11 nM; IC50 [9]: 1360 nM; IC50 [10]: 90.1 nM |
| COc1cc2c(Oc3ccc(Nc4nccc5[nH]cc(-c6ccc(F)cc6)c(=O)c45)cc3F)ncnc2cc1OCCCN1CCCC1 | 128 nM | 8.3 nM |  | IC50 [4]: 130 nM |
| COc1cc2ncnc(Oc3ccc(Nc4nccc5c4c(=O)c(-c4ccc(F)cc4)cn5CC(=O)c4ccccc4)cc3F)c2cc1OC | > 3000 nM | 196 nM |  |  |

Reference: ChEMBL document CHEMBL4765445, “Structure-activity relationship study of novel quinazoline-based 1,6-naphthyridinones as MET inhibitors with potent antitumor efficacy” (Eur J Med Chem, 2020)
